The entries come from a sample that favours hits as a whole.
T cruzi HTS – inhibitors of intracellular Trypanosoma cruzi, primary screen, cell-based, plate reader, single point, set 2. intracellular Trypanosoma cruzi in host cells. activity score (inhibition), % at 5.01 µM. 4.9% of 22,000 active; in the data active means activity score above about 55%; inconclusive means no clear call, values can overlap the other calls;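 further: parasites and compound incubated about four days before reading; 0% = median of neutral control wells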
INS-1E rescue – protection of INS-1E cells from cytokine death, primary screen, ATP luminescence, single point; INS-1E cytokine-induced death, 48 h; normalised: neutral wells 0, positive control 100; protection from cytokine-induced ATP loss, % at 10 µM; 0.1% of 20,000 active; AID 488910, 2010;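 active means mean replicate protection from cytokine-induced ATP loss at least 50% and at least 75% of replicates each reaching 50%; inconclusive means meets only one of the two criteria, mean or replicate share; inactive means fails both the mean and replicate share criteria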
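assay system = INS-1E rat insulinoma cells | amount = 8000 cells per well | medium = phenol-red-free RPMI with 5% fetal bovine serum | doses = one compound concentration, pin transfer | timing = 48 h cytokine plus compound treatment, 10 min reagent incubation | also added = IL-1β, TNF-α and IFN-γ cytokine mix | signal = CellTiter-Glo luminescence measuring cellular ATP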
YB-1 expression – inhibitors of YB-1 gene expression, primary screen, cell-based, fluorescence | U2OS, qRT-PCR YB-1 vs CDIP delta delta Cp, 16 h; active compounds read high; zero = DMSO, each unit about twofold | delta delta Cp (YB-1 minus CDIP) (concentration not given with the values) | 0.37% of 30,000 active | AID 434959, 2010;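 active means delta delta Cp rounded down to an integer at or above 3, about 3 SD of DMSO wells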;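 further: higher means less YB-1 transcript or more CDIP transcript relative to DMSO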
* marks the source's active call; other numbers are inactive results.

For C[C@H]1CN([C@@H](C)CO)C(=O)c2cccc(NS(C)(=O)=O)c2O[C@H]1CN(C)Cc1ccccc1 the results were T cruzi HTS -8, INS-1E rescue -6 and YB-1 expression -0.88.
For COc1ccc(S(=O)(=O)N(C)C[C@@H]2Oc3ccc(NS(=O)(=O)c4ccc(F)cc4)cc3C(=O)N([C@@H](C)CO)C[C@@H]2C)cc1 the results were T cruzi HTS 0, INS-1E rescue -6 and YB-1 expression 19*.
Screening C[C@H]1CN([C@@H](C)CO)C(=O)Cc2cc(NC(=O)NC3CCCCC3)ccc2O[C@H]1CN(C)Cc1ccc(C(=O)Nc2ccccc2N)cc1 returned T cruzi HTS 67*, INS-1E rescue 3 and YB-1 expression -0.34.
`C[C@H]1CN([C@@H](C)CO)C(=O)c2cc(NC(=O)Nc3cccc4ccccc34)ccc2O[C@H]1CN(C)Cc1ccc(-c2ccccc2)cc1` gave T cruzi HTS 19 and YB-1 expression 0.14.
For Cc1noc(C)c1NC(=O)Nc1ccc2c(c1)CC(=O)N([C@H](C)CO)C[C@@H](C)[C@H](CN(C)Cc1ccccc1)O2 the results were T cruzi HTS -32, INS-1E rescue 16 and YB-1 expression 0.086.
For C[C@H]1CN([C@@H](C)CO)C(=O)c2cccc(NC(=O)c3ccncc3)c2O[C@H]1CN(C)C(=O)Nc1ccccc1 the results were T cruzi HTS 79*, INS-1E rescue 4 and YB-1 expression 0.68.
Screening C[C@H]1CN([C@@H](C)CO)C(=O)Cc2cc(NC(=O)Cc3ccccc3)ccc2O[C@H]1CN(C)C(=O)Nc1ccc(F)cc1 returned T cruzi HTS -6, INS-1E rescue 7 and YB-1 expression -0.11.
For C[C@H](CO)N1C[C@H](C)[C@H](CN(C)Cc2cccc(C(F)(F)F)c2)Oc2ncc(Br)cc2C1=O the results were T cruzi HTS 24 and YB-1 expression 0.34.
For C[C@@H]1CN([C@H](C)CO)C(=O)c2cccc(NC(=O)c3ccncc3)c2O[C@H]1CN(C)Cc1ccc(Cl)c(Cl)c1 the results were T cruzi HTS 76*, INS-1E rescue 1 and YB-1 expression 0.5.
C[C@@H]1CN([C@@H](C)CO)C(=O)c2cccc(NC(=O)Nc3ccc(F)cc3)c2O[C@@H]1CN(C)Cc1ccc(Cl)c(Cl)c1 was read as T cruzi HTS 21, INS-1E rescue -71 and YB-1 expression -0.14.
Cn1c(SCc2ccc(C(F)(F)F)cc2)nnc1-c1ccc(OCC(F)(F)F)nc1 was read as YB-1 expression 0.21.
For C[C@@H]1CN([C@H](C)CO)C(=O)Cc2cc(NS(=O)(=O)c3ccc(Cl)cc3)ccc2O[C@@H]1CN(C)Cc1ccc2c(c1)OCO2 the results were T cruzi HTS 60*, INS-1E rescue -11 and YB-1 expression -0.042.
Screening C[C@@H]1CN([C@H](C)CO)C(=O)Cc2cc(NS(C)(=O)=O)ccc2O[C@H]1CN(C)Cc1ccncc1 returned T cruzi HTS -5, INS-1E rescue -1 and YB-1 expression 0.013.
`C[C@@H]1CCCCO[C@@H](CN(C)Cc2ccc(C(F)(F)F)cc2)[C@@H](C)CN([C@H](C)CO)C(=O)c2cc(NS(=O)(=O)c3ccc(Cl)cc3)ccc2O1` gave T cruzi HTS 63*, INS-1E rescue -24 and YB-1 expression -0.05.
For O=S(=O)(N[C@@H]1CCN(Cc2ccc(OCCO)cc2)C1)c1ccc(Cl)c(Cl)c1 the results were YB-1 expression 0.0041.
C[C@@H]1CCCCO[C@H](CN(C)Cc2ccncc2)[C@@H](C)CN([C@H](C)CO)C(=O)c2cc(NS(=O)(=O)c3ccc(Cl)cc3)ccc2O1 was read as T cruzi HTS 30, INS-1E rescue 3 and YB-1 expression 0.19.
Cc1noc(C)c1S(=O)(=O)Nc1ccc2c(c1)CC(=O)N([C@@H](C)CO)C[C@@H](C)[C@@H](CN(C)Cc1ccc(C(F)(F)F)cc1)O2 was read as T cruzi HTS 34, INS-1E rescue -10 and YB-1 expression -0.015.
For Cc1noc(C)c1NC(=O)N(C)C[C@H]1Oc2c(NC(=O)c3cnccn3)cccc2C(=O)N([C@@H](C)CO)C[C@@H]1C the results were T cruzi HTS -19, INS-1E rescue 22 and YB-1 expression 0.38.
`C[C@@H]1CN([C@H](C)CO)C(=O)Cc2cc(NS(=O)(=O)c3ccccc3)ccc2O[C@H]1CN(C)Cc1ccc(Oc2ccccc2)cc1` gave T cruzi HTS 40, INS-1E rescue -19 and YB-1 expression -0.032.
For C[C@H](CO)N1C[C@H](C)[C@H](CN(C)S(=O)(=O)c2cccs2)Oc2ncc(C#Cc3ccccc3)cc2C1=O the results were T cruzi HTS 73* and YB-1 expression 0.029.
For COc1ccc(S(=O)(=O)Nc2ccc3c(c2)C(=O)N([C@H](C)CO)C[C@@H](C)[C@H](CN(C)C)O3)cc1 the results were T cruzi HTS 0 and YB-1 expression -1.4.
For Cc1noc(C)c1S(=O)(=O)Nc1ccc2c(c1)CC(=O)N([C@H](C)CO)C[C@@H](C)[C@@H](CN(C)Cc1ccc(C(=O)Nc3ccccc3N)cc1)O2 the results were T cruzi HTS 69*, INS-1E rescue -2 and YB-1 expression -0.13.
Screening C[C@H]1CN([C@@H](C)CO)C(=O)c2cc(NS(=O)(=O)c3ccccc3)ccc2O[C@H]1CN(C)Cc1ccc(C(F)(F)F)cc1 returned T cruzi HTS 62* and YB-1 expression -0.061.
Screening C[C@H](CO)N1C[C@H](C)[C@H](CN(C)Cc2ccc(-c3ccccc3)cc2)Oc2ccc(NC(=O)Nc3ccc4c(c3)OCO4)cc2CC1=O returned T cruzi HTS 31, INS-1E rescue -13 and YB-1 expression 0.013.
Cc1noc(C)c1NC(=O)Nc1ccc2c(c1)C(=O)N([C@H](C)CO)C[C@H](C)[C@@H](CN(C)CC1CC1)OCCCC[C@@H](C)O2 was read as T cruzi HTS -32, INS-1E rescue 1 and YB-1 expression -0.13.
Screening Cc1ccc(S(=O)(=O)Nc2ccc3c(c2)C(=O)N([C@@H](C)CO)C[C@H](C)[C@H](CN(C)Cc2ccc(C(=O)O)cc2)O3)cc1 returned T cruzi HTS -19, INS-1E rescue 8 and YB-1 expression -0.096.
C[C@H](CO)N1C[C@H](C)[C@H](CN(C)C(=O)Nc2ccc(F)cc2)Oc2c(NC(=O)c3ccncc3)cccc2C1=O was read as T cruzi HTS 81*, INS-1E rescue 2 and YB-1 expression -0.84.
C[C@H]1CN([C@@H](C)CO)C(=O)c2cc(NS(=O)(=O)c3cccs3)ccc2O[C@@H]1CN(C)Cc1ccc(Cl)c(Cl)c1 was read as T cruzi HTS 57*, INS-1E rescue -9 and YB-1 expression -0.026.
C[C@H]1CN([C@@H](C)CO)C(=O)c2cc(NC(=O)C3CCCCC3)ccc2O[C@@H]1CN(C)C(=O)Nc1ccc(F)cc1 was read as T cruzi HTS -4, INS-1E rescue 12 and YB-1 expression -0.18.
